Several values for one entry are separate records, joined by “and”; a condition that tells them apart may be missing. Equal values may be shown once. Read-outs that look alike come from different tables or passages of the source.
Experiments:
[1] = tested on: VGLUT; assay: Vesicular glutamate uptake into synaptic vesicles; format: biochemical, rat
[2] = target: VGLUT; assay: Kinetics of vesicular glutamate uptake with Brilliant Yellow; format: biochemical, rat; conditions: competitive with glutamate; 0, 40, 60 and 80 nM Brilliant Yellow; n=3
[3] = target: T1, vesicular GABA transporter (Bos taurus, UniProt G3N354); assay: Vesicular GABA uptake into synaptic vesicles; format: biochemical, bovine; conditions: concentrations up to 50 μM
T1 sequence (G3N354 1-526): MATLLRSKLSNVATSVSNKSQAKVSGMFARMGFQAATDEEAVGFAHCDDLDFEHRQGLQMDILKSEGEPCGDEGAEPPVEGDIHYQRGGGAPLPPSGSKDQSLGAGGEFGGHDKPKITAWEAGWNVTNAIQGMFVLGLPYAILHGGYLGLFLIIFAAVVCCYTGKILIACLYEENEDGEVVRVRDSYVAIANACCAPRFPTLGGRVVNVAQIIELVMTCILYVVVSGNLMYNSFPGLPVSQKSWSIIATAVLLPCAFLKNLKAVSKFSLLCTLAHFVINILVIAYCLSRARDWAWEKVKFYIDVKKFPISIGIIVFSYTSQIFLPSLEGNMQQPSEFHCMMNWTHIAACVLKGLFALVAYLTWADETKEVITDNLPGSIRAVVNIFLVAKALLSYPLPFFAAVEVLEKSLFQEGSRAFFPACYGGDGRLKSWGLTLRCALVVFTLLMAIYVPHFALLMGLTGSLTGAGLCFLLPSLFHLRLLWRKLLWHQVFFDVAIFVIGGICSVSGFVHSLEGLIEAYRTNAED
How it was run: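 Crude calf cerebral cortex synaptic vesicles in 20 mM K-Hepes pH 7.4, 4 mM MgSO4, 4 mM KCl, 0.25 M sucrose. Pre-incubated 10 min at 30 °C with varied test compound concentrations. Then 2 mM ATP plus 50 μM [3H]GABA for 10 min. Filtered and washed with 0.15 M KCl.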

[4] = tested on: plasma membrane glutamate transporter; assay: Na+-dependent synaptosomal glutamate uptake; format: biochemical, rat; conditions: for Glutamate uptake / %Control: 50 μM test agent; for Glutamate uptake: Na+-dependent [3H]glutamate uptake into synaptosomes; for %Control: synaptosomal glutamate uptake
How it was run: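 Rat cerebrum synaptosomes (100 μg protein) were incubated 10 min at 37 °C in Krebs solution with 1 μM [3H]glutamate (5 Ci/mmol), ± 50 μM test agent. Na+-dependent uptake was NaCl minus choline chloride values, in dpm and % of control.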

[5] = tested on: VGLUT; conditions: ref [25], cited from earlier work
[6] = Table 1, rat brain synaptic vesicles, 50 μM [3H]glutamate ± ATP, 10-min incubation
[7] = Table 3, Brilliant Yellow analogs, vesicular glutamate uptake

Molecule	IC50 [1, 6] [nM]	IC50 [1, 7] [nM]	also measured
Sulforhodamine	> 50000	–	Inhibitory activity on vesicular glutamate uptake [1]: rather inactive
O=[N+]([O-])c1ccc(C=Cc2ccc([N+](=O)[O-])cc2S(=O)(=O)O)c(S(=O)(=O)O)c1 [4,4’-Dinitrostilbene-2,2’-disulfonate, 4,4’-dinitrostilbene-2,2’-disulfonate]	–	1690 ± 110	–
O=S(=O)([O-])c1cc(N=Nc2ccc(O)cc2)ccc1/C=C/c1ccc(N=Nc2ccc(O)cc2)cc1S(=O)(=O)[O-].[Na+].[Na+] [Brilliant Yellow]	44 ± 7	44 ± 6	Inhibition of vesicular glutamate uptake ([1]; at 0.3 μM): 80%; Ki [2]: 12 nM and 12.5 nM; Effect on vesicular GABA uptake [3]: affected neither; Glutamate uptake [4]: 279,032 dpm; %Control [4]: 112%; Effect on synaptosomal glutamate uptake ([4]; concentrations up to 50 μM): affected neither
CCOc1ccc(N=Nc2ccc(/C=C/c3ccc(N=Nc4ccc(OCC)cc4)cc3S(=O)(=O)O)c(S(=O)(=O)O)c2)cc1 [Chrysophenine]	–	266 ± 70	–
Cc1cc(-c2ccc(/N=N/c3c(S(=O)(=O)O)cc4cc(S(=O)(=O)O)cc(N)c4c3O)c(C)c2)ccc1/N=N/c1c(S(=O)(=O)O)cc2cc(S(=O)(=O)O)cc(N)c2c1O [Trypan Blue]	–	–	IC50 [5, 26]: 49 nM; Ki [5]: ~50 nM
O=S(=O)(O)c1cc(NS(=O)(=O)c2ccccc2)ccc1C=Cc1ccc(NS(=O)(=O)c2ccccc2)cc1S(=O)(=O)O [4,4’-diphenylsulfonamidostilbene-2,2’-disulfonate]	–	> 50000	–
O=S(=O)(O)c1cc(S(=O)(=O)O)c2c(N=Nc3ccc(N=Nc4ccccc4)cc3)c(O)ccc2c1 [Brilliant Crocein MOO]	7700	–	–
O=S(=O)(O)c1ccc2c(N=Nc3cccc4ccccc34)c(O)c(S(=O)(=O)O)cc2c1 [Bordeau R]	6500	–	–
CC(=O)Nc1ccc(C=Cc2ccc(NC(C)=O)cc2S(=O)(=O)O)c(S(=O)(=O)O)c1 [4,4-Diacetamidostilbene-2,2’-disulfonate, 4,4’-diacetamidostilbene-2,2’-disulfonate]	–	> 50000	–
Nitrazine Yellow	4400	–	–
O=C([O-])C1=NN(c2ccc(S(=O)(=O)[O-])cc2)C(=O)C1N=Nc1ccc(S(=O)(=O)[O-])cc1.[Na+].[Na+].[Na+] (centres unmarked) [Tartrazine]	> 50000	–	Inhibitory activity on vesicular glutamate uptake [1]: rather inactive
Nc1ccc(C=Cc2ccc(N)cc2S(=O)(=O)O)c(S(=O)(=O)O)c1 [4,4-Diaminostilbene-2,2’-disulfonate, 4,4’-diaminostilbene-2,2’-disulfonate]	–	> 50000	–
O=C(Nc1ccc(C=Cc2ccc(NC(=O)c3ccccc3)cc2S(=O)(=O)O)c(S(=O)(=O)O)c1)c1ccccc1 [4,4’-dibenzamidostilbene-2,2’-disulfonate]	–	2000	–
COc1cc(N=Nc2c(C)cc(C)cc2S(=O)(=O)[O-])c(C)cc1N=Nc1c(S(=O)(=O)[O-])cc2cc(Nc3ccccc3)ccc2c1O.[Na+].[Na+] [Direct Violet 51]	148 ± 31	–	Glutamate uptake [4]: 258,020 dpm; %Control [4]: 104%
